Laboratory results reported in ChEMBL document CHEMBL1121418, “Synthesis of syn and anti isomers of 6-[[(hydroxyimino)phenyl]methyl]-1-[(1-methylethyl)sulfonyl]-1H-benzimidazol-2-amine. Inhibitors of rhinovirus multiplication” (1980).
Converted amounts (≈) assume the structure as drawn.

Tests used:
[1] = tested on: HeLa; assay: Dose required to prevent rhinovirus type 14 plaque formation in HeLa cells by 50%ug/mL of agar overlay; format: functional, Homo sapiens
Procedure, shortened: (§1)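 Confluent monolayers were infected with diluted virus and allowed to adsorb for 1 h at room temperature. They were then overlaid with 1% agarose mixed 1:1 with 2× MEM (Earle's salts, 2.5% FBS), containing compound diluted from a 10000 μg/mL Me2SO stock. Incubation was at 32 °C until control plaques reached 2–10 mm. Cells were fixed with formalin–sodium acetate and stained with crystal violet, and plaques were counted. Duplicate flasks were averaged, and ID50 was estimated by plotting results between 10% and 90% inhibition.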

[2] = tested on: HeLa; assay: Dose required to prevent rhinovirus type 33 plaque formation in HeLa cells by 50%ug/mL of agar overlay; format: functional; conditions: Homo sapiens, read-out: ID50 (the source's name); procedure, shortened: as §1
[3] = tested on: HeLa; assay: Dose required to prevent rhinovirus type 50 plaque formation in HeLa cells by 50%ug/mL of agar overlay; format: functional; conditions: Homo sapiens, read-out: ID50 (the source's name)
Procedure, shortened: (§2)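 Confluent monolayers in flasks received 0.3 mL of diluted virus and adsorbed 1 h at room temperature. They were then overlaid with 1% agarose plus 2× MEM (Earle's salts, 2.5% FBS, penicillin, streptomycin) containing compound diluted from a 10000 μg/mL Me₂SO stock. Flasks were held at 32 °C until control plaques reached 2–10 mm, then fixed with formalin-acetate and stained with crystal violet. Plaques were counted in duplicate flasks and averaged, and ID₅₀ was estimated by plotting the 10–90% inhibition points.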

[4] = tested on: HeLa; assay: Percent reduction of plaque formation by rhinovirus type 20 in HeLa cells at conc. 0.35 ug/mL.; format: functional, Homo sapiens
Procedure, shortened: (§3)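 Virus was adsorbed onto confluent monolayers for 1 h at room temperature. Monolayers were overlaid with a 1:1 mix of 1% agarose and 2× MEM (Earle's salts, 2.5% FBS) containing compound, diluted from a 10000 μg/mL Me2SO stock. Flasks were incubated at 32 °C until control plaques reached 2–10 mm. Cells were then fixed in 10% formalin–2% sodium acetate and stained with crystal violet, and plaques were counted. Counts from duplicate flasks were averaged.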

[5] = tested on: HeLa; assay: Percent reduction of plaque formation by rhinovirus type 20 in HeLa cells at conc. 0.17 ug/mL.; format: functional, Homo sapiens; procedure, shortened: as §3
[6] = tested on: HeLa; assay: Dose required to prevent rhinovirus type 15 plaque formation in HeLa cells by 50%ug/mL of agar overlay; format: functional; conditions: Homo sapiens, read-out: ID50 (the source's name); procedure, shortened: as §1
[7] = tested on: HeLa; assay: Dose required to prevent rhinovirus type 48 plaque formation in HeLa cells by 50%ug/mL of agar overlay; format: functional; conditions: Homo sapiens, read-out: ID50 (the source's name); procedure, shortened: as §1
[8] = tested on: HeLa; assay: Dose required to prevent rhinovirus type 32 plaque formation in HeLa cells by 50%ug/mL of agar overlay; format: functional; conditions: Homo sapiens, read-out: ID50 (the source's name); procedure, shortened: as §1
[9] = tested on: HeLa; assay: Percent reduction of plaque formation by rhinovirus type 20 in HeLa cells at conc. 0.00 ug/mL.; format: functional, Homo sapiens; procedure, shortened: as §3
[10] = tested on: HeLa; assay: Tested in plaque-reduction assay with rhinovirus type 20 at indicated concentration. and the number of plaque formed was reported at conc. 0.35 ug/mL; format: functional, Homo sapiens; procedure, shortened: as §3
[11] = tested on: HeLa; assay: Dose required to prevent rhinovirus type 16 plaque formation in HeLa cells by 50%ug/mL of agar overlay; format: functional; conditions: Homo sapiens, read-out: ID50 (the source's name); procedure, shortened: as §1
[12] = tested on: HeLa; assay: Tested in plaque-reduction assay with rhinovirus type 20 at indicated concentration. and the number of plaque formed was reported at conc. 0.04 ug/mL; format: functional, Homo sapiens; procedure, shortened: as §3
[13] = tested on: HeLa; assay: Dose required to prevent rhinovirus type 61 plaque formation in HeLa cells by 50%ug/mL of agar overlay; format: functional; conditions: Homo sapiens, read-out: ID50 (the source's name); procedure, shortened: as §1
[14] = tested on: HeLa; assay: Percent reduction of plaque formation by rhinovirus type 20 in HeLa cells at conc. 0.02 ug/mL.; format: functional, Homo sapiens; procedure, shortened: as §3
[15] = tested on: HeLa; assay: Tested in plaque-reduction assay with rhinovirus type 20 at indicated concentration. and the number of plaque formed was reported at conc. 0.02 ug/mL; format: functional, Homo sapiens; procedure, shortened: as §3
[16] = tested on: HeLa; assay: Dose required to prevent rhinovirus type 37 plaque formation in HeLa cells by 50%ug/mL of agar overlay; format: functional; conditions: Homo sapiens, read-out: ID50 (the source's name); procedure, shortened: as §2
[17] = tested on: HeLa; assay: Dose required to prevent rhinovirus type 65 plaque formation in HeLa cells by 50%ug/mL of agar overlay; format: functional; conditions: Homo sapiens, read-out: ID50 (the source's name); procedure, shortened: as §1
[18] = tested on: HeLa; assay: Dose required to prevent rhinovirus type 20 plaque formation in HeLa cells by 50%ug/mL of agar overlay; format: functional; conditions: Homo sapiens, read-out: ID50 (the source's name); procedure, shortened: as §1
[19] = tested on: HeLa; assay: Percent reduction of plaque formation by rhinovirus type 20 in HeLa cells at conc. 0.08 ug/mL.; format: functional, Homo sapiens; procedure, shortened: as §3
[20] = tested on: HeLa; assay: Tested in plaque-reduction assay with rhinovirus type 20 at indicated concentration. and the number of plaque formed was reported at conc. 0.17 ug/mL; format: functional, Homo sapiens; procedure, shortened: as §3
[21] = tested on: HeLa; assay: Dose required to prevent rhinovirus type 69 plaque formation in HeLa cells by 50%ug/mL of agar overlay; format: functional; conditions: Homo sapiens, read-out: ID50 (the source's name); procedure, shortened: as §1
[22] = tested on: HeLa; assay: Percent reduction of plaque formation by rhinovirus type 20 in HeLa cells at conc. 0.04 ug/mL.; format: functional, Homo sapiens; procedure, shortened: as §3
[23] = tested on: HeLa; assay: Percent reduction of plaque formation by rhinovirus type 20 in HeLa cells at conc. 0.75 ug/mL.; format: functional, Homo sapiens; procedure, shortened: as §3
[24] = tested on: HeLa; assay: Tested in plaque-reduction assay with rhinovirus type 20 at indicated concentration. and the number of plaque formed was reported at conc. 0.75 ug/mL; format: functional, Homo sapiens; procedure, shortened: as §3
[25] = tested on: HeLa; assay: Tested in plaque-reduction assay with rhinovirus type 20 at indicated concentration. and the number of plaque formed was reported at conc. 0.08 ug/mL; format: functional, Homo sapiens; procedure, shortened: as §3
[26] = tested on: HeLa; assay: Dose required to prevent rhinovirus type 3 plaque formation in HeLa cells by 50%ug/mL of agar overlay; format: functional; conditions: Homo sapiens, read-out: ID50 (the source's name); procedure, shortened: as §2
[27] = tested on: HeLa; assay: Tested in plaque-reduction assay with rhinovirus type 20 at indicated concentration. and the number of plaque formed was reported at conc. 0.00 ug/mL; format: functional, Homo sapiens; procedure, shortened: as §3
[28] = tested on: HeLa; assay: Dose required to prevent rhinovirus type 72 plaque formation in HeLa cells by 50%ug/mL of agar overlay; format: functional; conditions: Homo sapiens, read-out: ID50 (the source's name); procedure, shortened: as §1
[29] = tested on: HeLa; assay: Percent reduction of plaque formation by rhinovirus type 20 in HeLa cells at conc. 3.0 ug/mL.; format: functional, Homo sapiens; procedure, shortened: as §3
[30] = tested on: HeLa; assay: Tested in plaque-reduction assay with rhinovirus type 20 at indicated concentration. and the number of plaque formed was reported at conc. 1.5 ug/mL; format: functional, Homo sapiens; procedure, shortened: as §3
[31] = tested on: HeLa; assay: Tested in plaque-reduction assay with rhinovirus type 20 at indicated concentration. and the number of plaque formed was reported at conc. 3.0 ug/mL; format: functional, Homo sapiens; procedure, shortened: as §3
[32] = tested on: HeLa; assay: Percent reduction of plaque formation by rhinovirus type 20 in HeLa cells at conc. 1.5 ug/mL.; format: functional, Homo sapiens; procedure, shortened: as §3
[33] = tested on: HeLa; assay: Dose required to prevent rhinovirus type 70 plaque formation in HeLa cells by 50%ug/mL of agar overlay; format: functional; conditions: Homo sapiens, read-out: ID50 (the source's name); procedure, shortened: as §2

| SMILES | IC50 [2] | IC50 [3] | Reduction [4] | Reduction [5] | IC50 [6] | IC50 [7] | IC50 [8] | Reduction [9] | No. of plaques [10] | IC50 [11] | IC50 [13] | IC50 [16] | IC50 [17] | IC50 [18] | Reduction [19] | No. of plaques [20] | IC50 [21] | Reduction [23] | No. of plaques [24] | No. of plaques [25] | also measured |
| --- | --- | --- | --- | --- | --- | --- | --- | --- | --- | --- | --- | --- | --- | --- | --- | --- | --- | --- | --- | --- | --- |
| CC(C)S(=O)(=O)n1c(N)nc2ccc(/C(=N/O)c3ccccc3)cc21 [ENVIROXIME] | 0.01 µg/mL (≈ 0.0279 µM) | > 0.01 µg/mL | 100% | 100% | 0.02 µg/mL (≈ 0.0558 µM) | 0.03 µg/mL (≈ 0.0837 µM) | 0.01 µg/mL (≈ 0.0279 µM) | 0% | 0 | 0.02 µg/mL (≈ 0.0558 µM) | 0.01 µg/mL (≈ 0.0279 µM) | 0.04 µg/mL (≈ 0.112 µM) | > 0.01 µg/mL | 0.02 µg/mL (≈ 0.0558 µM) | 100% | 0 | 0.01 µg/mL (≈ 0.0279 µM) | 100% | 0 | 0 | ID50 [1]: 0.03 pug ml-1; No. of plaques [12]: 18; Reduction [14]: 55%; No. of plaques [15]: 68; Reduction [22]: 87%; IC50 [26]: 0.04 µg/mL (≈ 0.112 µM); No. of plaques [27]: 153; IC50 [28]: 0.03 µg/mL (≈ 0.0837 µM) |
| CC(C)S(=O)(=O)n1c(N)nc2ccc(/C(=N\O)c3ccccc3)cc21 [ZINVIROXIME] | 0.1 µg/mL (≈ 0.279 µM) | 0.12 µg/mL (≈ 0.335 µM) | 67% | 50% | 0.14 µg/mL (≈ 0.391 µM) | 0.28 µg/mL (≈ 0.781 µM) | 0.13 µg/mL (≈ 0.363 µM) | 0% | 49 | 0.16 µg/mL (≈ 0.446 µM) | 0.07 µg/mL (≈ 0.195 µM) | 0.25 µg/mL (≈ 0.697 µM) | 0.07 µg/mL (≈ 0.195 µM) | 0.19 µg/mL (≈ 0.53 µM) | 16% | 87 | 0.08 µg/mL (≈ 0.223 µM) | 100% | 0 | 127 | IC50 ([1]; Homo sapiens, HeLa, read-out: ID50 (the source's name)): 0.36 µg/mL (≈ 1 µM); Reduction [29]: 100%; No. of plaques [30]: 0; No. of plaques [31]: 0; Reduction [32]: 100%; IC50 [33]: 0.06 µg/mL (≈ 0.167 µM); IC50 [26]: 0.37 µg/mL (≈ 1.03 µM); No. of plaques [27]: 153; IC50 [28]: 0.3 µg/mL (≈ 0.837 µM) |
